From ChEMBL document CHEMBL3112482, “Nonclassical antifolates, part 5. Benzodiazepine analogs as a new class of DHFR inhibitors: synthesis, antitumor testing and molecular modeling study” (Eur J Med Chem, 2014)

Experiments:
Type in all cases: functional
SN12C = experiment: Growth inhibition of human SN12C cells at 10 uM after 48 hrs; conditions: read-out: GI
Method in brief: (§1)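 NCI 60-cell-line disease-oriented human tumor panel, single-dose primary screen at 10 µM. Data given as mean-graph percent growth of treated cells, reported as percent growth inhibition (GI %).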

[1] = Growth inhibition of human RXF393 cells at 10 uM after 48 hrs; conditions: RXF 393, 48 h, read-out: GI
Method in brief: (§2)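 Single-dose primary screen in the NCI 60 human tumour cell line panel, run at the NCI facility. The panel covers nine subpanels: leukaemia, non-small cell lung, colon, CNS, melanoma, ovarian, renal, prostate and breast. Read-out was percent growth of treated cells, shown as a mean graph and reported as percent growth inhibition.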

SK-MEL-2 = experiment: Growth inhibition of human SK-MEL-2 cells at 10 uM after 48 hrs; conditions: SK-MEL-2, 48 h, read-out: GI; method in brief: as §1
COLO 205 = experiment: Growth inhibition of human COLO205 cells at 10 uM after 48 hrs; conditions: COLO 205, 48 h, read-out: GI; method in brief: as §2
LOX IMVI = experiment: Growth inhibition of human LOXIMVI cells at 10 uM after 48 hrs; conditions: read-out: GI; method in brief: as §2
NCI-H522 = experiment: Growth inhibition of human NCI-H522 cells at 10 uM after 48 hrs; conditions: NCI-H522, 48 h, read-out: GI; method in brief: as §2
U-251 = experiment: Growth inhibition of human U251 cells at 10 uM after 48 hrs; conditions: U-251, 48 h, read-out: GI; method in brief: as §1
MDA-MB-468 = experiment: Growth inhibition of human MDA-MB-468 cells at 10 uM after 48 hrs; conditions: MDA-MB-468, 48 h, read-out: GI; method in brief: as §2
Malme-3M = experiment: Growth inhibition of human MALME-3M cells at 10 uM after 48 hrs; conditions: read-out: GI; method in brief: as §2
786-0 = experiment: Growth inhibition of human 786-0 cells at 10 uM after 48 hrs; conditions: 786-0, 48 h, read-out: GI; method in brief: as §2
NCI-H226 = experiment: Growth inhibition of human NCI-H226 cells at 10 uM after 48 hrs; conditions: NCI-H226, 48 h, read-out: GI; method in brief: as §2
DU-145 = experiment: Growth inhibition of human DU145 cells at 10 uM after 48 hrs; conditions: DU-145, 48 h, read-out: GI; method in brief: as §2
HT-29 = experiment: Growth inhibition of human HT-29 cells at 10 uM after 48 hrs; conditions: HT-29, 48 h, read-out: GI; method in brief: as §2
BT-549 = experiment: Growth inhibition of human BT549 cells at 10 uM after 48 hrs; conditions: BT-549, 48 h, read-out: GI; method in brief: as §2
HOP-62 = experiment: Growth inhibition of human HOP62 cells at 10 uM after 48 hrs; conditions: HOP-62, 48 h, read-out: GI; method in brief: as §2
ACHN = experiment: Growth inhibition of human ACHN cells at 10 uM after 48 hrs; conditions: read-out: GI; method in brief: as §2
HCT-116 = experiment: Growth inhibition of human HCT116 cells at 10 uM after 48 hrs; conditions: HCT-116, 48 h, read-out: GI; method in brief: as §2
CCRF-CEM = experiment: Growth inhibition of human CCRF-CEM cells at 10 uM after 48 hrs; conditions: read-out: GI; method in brief: as §2
MDA-MB-435 = experiment: Growth inhibition of human MDA-MB-435 cells at 10 uM after 48 hrs; conditions: MDA-MB-435, 48 h, read-out: GI; method in brief: as §2
SF-295 = experiment: Growth inhibition of human SF295 cells at 10 uM after 48 hrs; conditions: SF-295, 48 h, read-out: GI; method in brief: as §1
CAKI-1 = experiment: Growth inhibition of human CAKI-1 cells at 10 uM after 48 hrs; conditions: CAKI-1, 48 h, read-out: GI; method in brief: as §2
OVCAR-8 = experiment: Growth inhibition of human OVCAR8 cells at 10 uM after 48 hrs; conditions: OVCAR-8, 48 h, read-out: GI; method in brief: as §2
KM12 = experiment: Growth inhibition of human KM12 cells at 10 uM after 48 hrs; conditions: KM12, 48 h, read-out: GI; method in brief: as §2
[2] = Cytotoxicity against human prostate cancer cells at 10 uM after 48 hrs; conditions: Cancer cell lines
[3] = Cytotoxicity against human non-small cell lung cancer cells at 10 uM after 48 hrs; conditions: Cancer cell lines; for CC50: read-out: LC50 (the source's name); method in brief: as §2
[4] = Cytotoxicity against human colon cancer cells at 10 uM after 48 hrs; conditions: Cancer cell lines; for CC50: read-out: LC50 (the source's name); method in brief: as §2
[5] = Cytotoxicity against human CNS cancer cells at 10 uM after 48 hrs; conditions: Cancer cell lines; for CC50: read-out: LC50 (the source's name)
[6] = Cytotoxicity against human melanoma cells at 10 uM after 48 hrs; conditions: Melanoma cell; for CC50: read-out: LC50 (the source's name); method in brief: as §2
[7] = Cytotoxicity against human leukemia cells at 10 uM after 48 hrs; conditions: Leukemia cell

SMILES	inhibition of growth at 10 µM (SN12C) [%]	inhibition of growth at 10 µM [1] [%]	inhibition of growth at 10 µM (SK-MEL-2) [%]	inhibition of growth at 10 µM (COLO 205) [%]	inhibition of growth at 10 µM (NCI-H522) [%]	inhibition of growth at 10 µM (U-251) [%]	inhibition of growth at 10 µM (Malme-3M) [%]	inhibition of growth at 10 µM (786-0) [%]	inhibition of growth at 10 µM (NCI-H226) [%]	inhibition of growth at 10 µM (DU-145) [%]	inhibition of growth at 10 µM (HT-29) [%]	inhibition of growth at 10 µM (BT-549) [%]	inhibition of growth at 10 µM (HOP-62) [%]	inhibition of growth at 10 µM (ACHN) [%]	inhibition of growth at 10 µM (CCRF-CEM) [%]	inhibition of growth at 10 µM (MDA-MB-435) [%]	inhibition of growth at 10 µM (SF-295) [%]	inhibition of growth at 10 µM (CAKI-1) [%]	inhibition of growth at 10 µM (OVCAR-8) [%]	inhibition of growth at 10 µM (KM12) [%]	further results
COc1ccc(/C=C2\CCCc3c2nc(C)nc3-c2ccc(OC)cc2)cc1	< 30	< 30	< 30	< 30	< 30	< 30	< 30	< 30	< 30	< 30	< 30	< 30	< 30	< 30	< 30	40.5	< 30	< 30	< 30	< 30	inhibition of growth at 10 µM (LOX IMVI): < 30%; inhibition of growth at 10 µM (MDA-MB-468): < 30%; inhibition of growth at 10 µM (HCT-116): < 30%
Nc1nc2c(c(-c3ccc(Cl)cc3)n1)CCC/C2=C\c1ccc(Cl)cc1	< 30	65.5	< 30	< 30	81	86.1	< 30	< 30	< 30	< 30	92.3	< 30	< 30	< 30	< 30		32.5	< 30	58.8	97.7	GI50 [2]: 12.3 µM; LC50 [2]: 95 µM; TGI [2]: 51.2 µM; GI50 [3]: 15.2 µM; TGI [3]: 55.7 µM; CC50 [3]: 88.6 µM; inhibition of growth at 10 µM (MDA-MB-468): 37.8%; GI50 [4]: 4 µM; TGI [4]: 12.5 µM; CC50 [4]: 51.3 µM; GI50 [5]: 13.7 µM; TGI [5]: 53.1 µM; CC50 [5]: 91.9 µM; GI50 [6]: 15.4 µM; TGI [6]: 36.5 µM; CC50 [6]: 80 µM; GI50 [7]: 7.8 µM; LC50 [7]: > 100 µM; TGI [7]: 61.1 µM
Nc1nc2c(c(-c3ccc(Br)cc3)n1)CCC/C2=C\c1ccc(Br)cc1	< 30	< 30	< 30	< 30	51.6	65.2	< 30	< 30	< 30	< 30	67.8	< 30	< 30	< 30	< 30	63.2	< 30	< 30	< 30	53	inhibition of growth at 10 µM (MDA-MB-468): < 30%
COc1ccc(/C=C2\CCCc3c2nc(N)nc3-c2ccc(OC)cc2)cc1	< 30	< 30	< 30	< 30	< 30	< 30	< 30	< 30	< 30	< 30	< 30	< 30	< 30	< 30	< 30	< 30	< 30	< 30	< 30	< 30	inhibition of growth at 10 µM (LOX IMVI): < 30%; inhibition of growth at 10 µM (HCT-116): < 30%
Cc1nc2c(c(-c3ccc(Cl)cc3)n1)CCC/C2=C\c1ccc(Cl)cc1	< 30	< 30	< 30	< 30	< 30	44	< 30	< 30	< 30	< 30	45.6	34	< 30	< 30	< 30	77.7	< 30	< 30	< 30	62	inhibition of growth at 10 µM (LOX IMVI): 63.2%; inhibition of growth at 10 µM (MDA-MB-468): < 30%
Clc1ccc(/C=C2\CCCC3=C(c4ccc(Cl)cc4)Nc4ccccc4N=C32)cc1	< 30	34.7	< 30	31.9	80.1	79.2	< 30	< 30	< 30	< 30	84.1	< 30	< 30	< 30	< 30	88.2	< 30	< 30	34.3	82.7	GI50 [2]: 5.1 µM; LC50 [2]: > 100 µM; TGI [2]: 61.9 µM; GI50 [3]: 9 µM; TGI [3]: 35.2 µM; CC50 [3]: 81.3 µM; inhibition of growth at 10 µM (MDA-MB-468): 40%; GI50 [4]: 2.4 µM; TGI [4]: 6.4 µM; CC50 [4]: 38.8 µM; GI50 [5]: 4.9 µM; TGI [5]: 52.4 µM; CC50 [5]: 84.3 µM; GI50 [6]: 9.5 µM; TGI [6]: 24.3 µM; CC50 [6]: 64.2 µM; GI50 [7]: 4.1 µM; LC50 [7]: > 100 µM; TGI [7]: 49.4 µM
COc1ccc(/C=C2\CCCc3c2nc(N)nc3-c2ccc(OC)c(OC)c2)cc1OC	42.6	79.1	43.2	54	83.3	62.2	47.5	< 30	65.9	< 30	75.8	63.9	43	72.7	84.7	69.2	< 30	44.2	89.4	67.9	inhibition of growth at 10 µM (LOX IMVI): 87.1%; GI50 [2]: 5.1 µM; LC50 [2]: > 100 µM; TGI [2]: > 100 µM; GI50 [3]: 22.1 µM; TGI [3]: 71.1 µM; CC50 [3]: 94.3 µM; GI50 [4]: 17.4 µM; TGI [4]: 75.8 µM; CC50 [4]: 89.8 µM; GI50 [5]: 26.7 µM; TGI [5]: 85.7 µM; CC50 [5]: > 100 µM; GI50 [6]: 5.5 µM; TGI [6]: 73.4 µM; CC50 [6]: 95.6 µM; inhibition of growth at 10 µM (HCT-116): 92.1%; GI50 [7]: 2.1 µM; LC50 [7]: > 100 µM; TGI [7]: 65.1 µM
